Test results as given in ChEMBL document CHEMBL4602627, “Further exploration of the structure-activity relationship of imidazoquinolines; identification of potent C7-substituted imidazoquinolines” (Bioorg Med Chem Lett, 2020).
Calls of active or inactive are those of the source. No cut-off for these calls is given here.

What was measured:
[1] = target: T1, Toll-like receptor 7/8 (Canis lupus familiaris) (UniProt A1XC23+H6BA89); assay: Agonist activity at TLR7/8 in dog PBMC assessed as IL-10 secretion at 20 uM after 29 hrs by ELISA (reference value: 33 +/- 16 pg/ml); type: cell-based
Procedure, shortened: (§1)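 Canine PBMCs (2 × 10^6 cells/mL) were incubated with agonist at 20 µM for 29 h. TNFα, IL-12, IL-6, IL-10, IL-2 and IFNγ in the medium were measured by ELISA, in triplicate. Vehicle was 1% DMSO in water.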

[2] = target: T1, Toll-like receptor 7/8 (Canis lupus familiaris); assay: Agonist activity at TLR7/8 in dog PBMC assessed as increase in IFN-gamma secretion at 20 uM measured over 29 hrs by ELISA
[3] = target: T1, Toll-like receptor 7/8 (Canis lupus familiaris); assay: Agonist activity at TLR7/8 in dog PBMC assessed as increase in IL-12 secretion at 20 uM measured over 29 hrs by ELISA
[4] = target: T1, Toll-like receptor 7/8 (Canis lupus familiaris); assay: Agonist activity at TLR7/8 in dog PBMC assessed as maximal increase in IFN-gamma secretion at 20 uM after 30 to 48 hrs by ELISA; type: cell-based
[5] = target: T1, Toll-like receptor 7/8 (Canis lupus familiaris); assay: Agonist activity at TLR7/8 in dog PBMC assessed as increase in TNFalpha secretion at 20 uM measured over 29 hrs by ELISA
[6] = Solubility of the compound at >100 uM; type: physicochemical
[7] = target: T1, Toll-like receptor 7/8 (Canis lupus familiaris); assay: Agonist activity at TLR7/8 in dog PBMC assessed as TNFalpha secretion at 20 uM after 29 hrs by ELISA (reference value: 8 +/- 2 pg/ml); type: cell-based; procedure, shortened: as §1
[8] = target: T1, Toll-like receptor 7/8 (Canis lupus familiaris); assay: Agonist activity at TLR7/8 in dog PBMC assessed as IL-6 secretion at 20 uM after 29 hrs by ELISA (reference value: 310 +/- 90 pg/ml); type: cell-based; procedure, shortened: as §1
[9] = target: T1, Toll-like receptor 7/8 (Canis lupus familiaris); assay: Agonist activity at TLR7/8 in dog PBMC assessed as IL-12 secretion at 20 uM after 29 hrs by ELISA (reference value: 18 +/- 8 pg/ml); type: cell-based; procedure, shortened: as §1
[10] = target: T1, Toll-like receptor 7/8 (Canis lupus familiaris); assay: Agonist activity at TLR7/8 in dog PBMC assessed as IL-2 secretion at 20 uM after 29 hrs by ELISA (reference value: 47 +/- 20 pg/ml); type: cell-based; procedure, shortened: as §1
[11] = target: T1, Toll-like receptor 7/8 (Canis lupus familiaris); assay: Agonist activity at TLR7/8 in dog PBMC assessed as IFNgamma secretion at 20 uM after 29 hrs by ELISA (reference value: 0.4 +/- 0.7 pg/ml); type: cell-based; procedure, shortened: as §1
[12] = target: T1, Toll-like receptor 7/8 (Canis lupus familiaris); assay: Agonist activity at TLR7/8 in dog PBMC assessed as maximal increase in TNFalpha secretion at 20 uM after 30 to 48 hrs by ELISA; type: cell-based
[13] = target: T1, Toll-like receptor 7/8 (Canis lupus familiaris); assay: Agonist activity at TLR7/8 in dog PBMC assessed as maximal increase in IL-12 secretion at 20 uM after 30 to 48 hrs by ELISA; type: cell-based
[14] = target: T2, Toll-like receptor 7 (Homo sapiens) (UniProt Q9NYK1); assay: Agonist activity at human TLR7 expressed in HEK-Blue cells assessed as induction of NFkappaB activation by measuring increase in SEAP level by SEAP reporter gene-based UV-vis absorbance method relative to imiquimod; type: cell-based
T2 sequence (whole entry): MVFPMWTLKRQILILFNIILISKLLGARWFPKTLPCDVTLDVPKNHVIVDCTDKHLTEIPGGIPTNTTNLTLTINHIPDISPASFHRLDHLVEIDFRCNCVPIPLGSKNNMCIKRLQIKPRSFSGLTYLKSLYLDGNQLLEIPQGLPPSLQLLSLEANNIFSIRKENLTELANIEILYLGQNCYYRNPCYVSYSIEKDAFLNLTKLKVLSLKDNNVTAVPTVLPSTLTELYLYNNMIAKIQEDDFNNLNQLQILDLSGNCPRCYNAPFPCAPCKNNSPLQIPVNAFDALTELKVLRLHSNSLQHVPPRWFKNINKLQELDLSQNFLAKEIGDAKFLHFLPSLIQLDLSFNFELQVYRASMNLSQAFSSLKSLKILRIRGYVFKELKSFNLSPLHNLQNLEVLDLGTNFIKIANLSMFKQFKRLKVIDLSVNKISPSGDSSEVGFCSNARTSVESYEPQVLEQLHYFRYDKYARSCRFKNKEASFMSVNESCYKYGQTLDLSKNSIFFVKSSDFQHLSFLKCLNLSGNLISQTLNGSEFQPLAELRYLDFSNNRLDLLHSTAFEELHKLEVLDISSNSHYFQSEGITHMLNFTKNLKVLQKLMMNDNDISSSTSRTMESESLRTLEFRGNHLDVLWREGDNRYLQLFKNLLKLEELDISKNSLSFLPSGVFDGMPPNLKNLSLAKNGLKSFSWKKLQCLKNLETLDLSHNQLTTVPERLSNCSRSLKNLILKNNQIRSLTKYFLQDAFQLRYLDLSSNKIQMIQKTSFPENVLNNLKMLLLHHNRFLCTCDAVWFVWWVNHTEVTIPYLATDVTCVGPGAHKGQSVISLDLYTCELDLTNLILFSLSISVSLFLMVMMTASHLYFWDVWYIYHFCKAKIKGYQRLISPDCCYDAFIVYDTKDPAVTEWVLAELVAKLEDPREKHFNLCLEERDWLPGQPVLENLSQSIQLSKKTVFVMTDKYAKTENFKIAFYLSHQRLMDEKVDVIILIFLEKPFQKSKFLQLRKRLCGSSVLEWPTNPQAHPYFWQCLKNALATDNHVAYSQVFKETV

[15] = target: T2, Toll-like receptor 7 (Homo sapiens); assay: Agonist activity at human TLR7 expressed in HEK-Blue cells assessed as induction of NFkappaB activation by measuring increase in SEAP level by SEAP reporter gene-based UV-vis absorbance method relative to resiquimod; type: cell-based
[16] = target: T3, Toll-like receptor 8 (Homo sapiens) (UniProt Q9NR97); assay: Agonist activity at human TLR8 expressed in HEK-Blue cells assessed as induction of NFkappaB activation by measuring increase in SEAP level by SEAP reporter gene-based UV-vis absorbance method relative to resiquimod; type: cell-based
T3 sequence (whole entry): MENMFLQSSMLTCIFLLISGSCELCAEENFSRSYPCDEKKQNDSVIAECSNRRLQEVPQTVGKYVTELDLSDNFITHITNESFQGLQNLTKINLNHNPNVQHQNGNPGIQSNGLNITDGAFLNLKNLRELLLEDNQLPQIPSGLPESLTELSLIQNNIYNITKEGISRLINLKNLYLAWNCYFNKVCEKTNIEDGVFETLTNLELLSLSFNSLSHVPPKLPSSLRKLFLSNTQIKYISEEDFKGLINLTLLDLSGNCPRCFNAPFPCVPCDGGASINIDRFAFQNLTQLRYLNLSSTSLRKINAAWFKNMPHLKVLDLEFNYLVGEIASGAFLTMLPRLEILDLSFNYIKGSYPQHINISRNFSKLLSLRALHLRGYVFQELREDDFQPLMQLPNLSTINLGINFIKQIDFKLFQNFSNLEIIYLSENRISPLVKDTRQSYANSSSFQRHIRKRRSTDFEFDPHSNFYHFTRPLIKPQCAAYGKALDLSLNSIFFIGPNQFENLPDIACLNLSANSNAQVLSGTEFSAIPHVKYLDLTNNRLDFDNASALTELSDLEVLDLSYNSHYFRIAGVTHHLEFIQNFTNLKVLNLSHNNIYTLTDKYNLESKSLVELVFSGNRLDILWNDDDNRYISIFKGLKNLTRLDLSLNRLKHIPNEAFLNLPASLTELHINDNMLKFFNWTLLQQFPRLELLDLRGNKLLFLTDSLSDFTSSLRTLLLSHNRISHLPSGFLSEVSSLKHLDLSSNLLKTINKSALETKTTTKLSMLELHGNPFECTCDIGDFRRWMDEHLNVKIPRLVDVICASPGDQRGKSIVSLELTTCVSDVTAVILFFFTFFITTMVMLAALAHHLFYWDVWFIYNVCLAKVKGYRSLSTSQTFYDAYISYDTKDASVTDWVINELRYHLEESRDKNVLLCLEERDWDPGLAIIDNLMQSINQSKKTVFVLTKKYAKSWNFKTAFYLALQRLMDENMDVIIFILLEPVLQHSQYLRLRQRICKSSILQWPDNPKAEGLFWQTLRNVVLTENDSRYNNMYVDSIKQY

SMILES | Activity [1] | Activity [2] | Activity [3] | Activity [4] | Activity [5] | solubility [6] | Activity [7] | Activity [8] | Activity [9] | Activity [10] | Activity [11] | Activity [12] | Activity [13] | fold change (FC) [14] | fold change (FC) [15] | fold change (FC) [16]
CCOCc1nc2c(N)nc3cc(Cl)ccc3c2n1CC(C)(C)O | 12 pg/mL | Active | Active | Active | Active | Insoluble | 70 pg/mL | 320 pg/mL | 1900 pg/mL | 76 pg/mL | 16 pg/mL | Active | Active | – | – | –
CCCCc1nc2c(N)nc3cc(Cl)ccc3c2n1CC(C)C | 14 pg/mL | Active | Active | Active | Active | Insoluble | 91 pg/mL | 240 pg/mL | 760 pg/mL | 63 pg/mL | 7 pg/mL | Active | Active | – | – | –
CCCCc1nc2c(N)nc3cc(OC)ccc3c2n1CC(C)C | 37 pg/mL | – | Active | Active | Active | Insoluble | 49 pg/mL | 500 pg/mL | 746 pg/mL | 30 pg/mL | 0 pg/mL | Active | Active | – | – | –
CCOCc1nc2c(N)nc3cc(C#N)ccc3c2n1CC(C)(C)O | 6 pg/mL | – | – | – | Active | Insoluble | 80 pg/mL | 214 pg/mL | 13 pg/mL | 46 pg/mL | 0.2 pg/mL | Active | Active | – | – | –
CCOCc1nc2c(N)nc3ccccc3c2n1CC(C)(C)O [RESIQUIMOD] | 21 pg/mL | Active | Active | Active | Active | Insoluble | 190 pg/mL | 380 pg/mL | 2800 pg/mL | 120 pg/mL | 26 pg/mL | Active | Active | – | – | –
CCOCc1nc2c(N)nc3cc(Cl)ccc3c2n1CC(C)C | 20 pg/mL | Active | Active | Active | Active | Insoluble | 114 pg/mL | 280 pg/mL | 781 pg/mL | 50 pg/mL | 5 pg/mL | Active | Active | – | – | –
CCCCc1nc2c(N)nc3cc(C#N)ccc3c2n1CC(C)C | 37 pg/mL | Active | Active | Active | Active | Insoluble | 10 pg/mL | 350 pg/mL | 920 pg/mL | 60 pg/mL | 13 pg/mL | Active | Active | – | – | –
CCOCc1nc2c(N)nc3cc(C#N)ccc3c2n1CC(C)C | 6 pg/mL | Active | Active | Active | – | Insoluble | 7 pg/mL | 71 pg/mL | 190 pg/mL | 57 pg/mL | 4 pg/mL | Active | Active | – | – | –
CC(C)Cn1cnc2c(N)nc3ccccc3c21 [IMIQUIMOD] | 16 pg/mL | Active | Active | Active | Active | Insoluble | 25 pg/mL | 300 pg/mL | 1200 pg/mL | 85 pg/mL | 18 pg/mL | Active | Active | – | – | –
CCCCc1nc2c(N)nc3cc(Cl)ccc3c2n1CC(C)(C)O | 7 pg/mL | Active | Active | Active | Active | Insoluble | 22 pg/mL | 230 pg/mL | 1700 pg/mL | 55 pg/mL | 13 pg/mL | Active | Active | < 100 | < 2 | < 4
CCCCc1nc2c(N)nc3cc(C#N)ccc3c2n1CC(C)(C)O | 14 pg/mL | Active | Active | Active | Active | Insoluble | 44 pg/mL | 290 pg/mL | 418 pg/mL | 45 pg/mL | 12 pg/mL | Active | Active | – | – | –
